Compounds with a hit are over-represented: about 2.5% of the library has one in this group of screens.
Ins promoter up: insulin promoter activators in MIN6 cells, imaging, high-content screening, mouse beta cells | MIN6 insulin promoter-GFP reporter; active compounds read high | z-score at 5 µM | 190,000 compounds, 0.3% hits;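 active = z-score above 3 at 5 µM with at least 500 cells counted in the well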
NPY2 pot ag: NPY-Y2 potentiators or agonists, primary screen, cell-based | Neuropeptide Y receptor type 2 (Homo sapiens), P49146 | cells expressing NPY-Y2, potentiator/agonist read-out | activation, % at 3.6 µM | 220,000 compounds, 0.45% hits | AID 1359, 2008; in the data active = activation above about 27%;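 also: cells stimulated with NPY near EC25 plus isoproterenol at EC100; 0% = vehicle plus submaximal agonist and 100% = vehicle plus saturating agonist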
Target sequence (P49146 whole entry, looked up): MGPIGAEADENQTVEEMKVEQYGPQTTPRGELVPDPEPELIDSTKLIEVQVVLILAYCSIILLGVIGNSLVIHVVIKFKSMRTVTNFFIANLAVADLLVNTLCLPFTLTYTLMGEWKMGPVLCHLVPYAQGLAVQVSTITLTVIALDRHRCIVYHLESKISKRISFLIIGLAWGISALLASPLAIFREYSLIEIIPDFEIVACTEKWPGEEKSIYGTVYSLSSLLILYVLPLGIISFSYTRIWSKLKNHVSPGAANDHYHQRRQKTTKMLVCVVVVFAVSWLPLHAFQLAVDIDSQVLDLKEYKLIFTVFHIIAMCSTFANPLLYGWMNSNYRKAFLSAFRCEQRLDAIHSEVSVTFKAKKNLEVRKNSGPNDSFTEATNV
NPY-Y2 antag: NPY-Y2 receptor antagonists, primary screen, cell-based. Neuropeptide Y receptor type 2 (Homo sapiens), P49146. NPY-Y2 expressing cells, antagonist mode. inhibition, % at 2.7 µM. 140,000 compounds, 0.99% hits. AID 793, 2007;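 also: 0% = vehicle with agonist challenge and 100% = reference antagonist with challenge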
NPY-Y1 antag: NPY-Y1 receptor antagonists, primary screen, cell-based | Neuropeptide Y receptor type 1 (Homo sapiens), P25929 | HEK293-CNG Y1 cells, membrane potential fluorescence; NPY at EC95, then isoproterenol | inhibition, % at 3.6 µM | 200,000 compounds, 1% hits;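 active = inhibition above the campaign mean inhibition of all tested compounds plus 3 SD, cut at about 20% in these data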;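 also: 0% = DMSO wells given NPY plus isoproterenol and 100% = isoproterenol alone without NPY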
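Material: Y1- and CNG-channel-expressing HEK293 cells / Probe or stimulus: NPY 25 nM then isoproterenol 1 µM plus Ro 20-1724 25 µM / Doses: 3.6 µM single dose, DMSO 0.4% / Schedule: compound incubation 1 h at room temperature, readout 45 min post-stimulation / Signal: membrane potential fluorescence / Benchmarks: isoproterenol-only wells as full block versus NPY-plus-isoproterenol wells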
INS promoter inh: inhibitors of insulin promoter-driven GFP, primary screen, imaging, TRM-6 cells (human fetal islet line), eGFP reporter, cell count | AID 1273, 2008 | reporter expression induced with tamoxifen | 130,000 compounds, 0.9% hits | inhibition, % at 2 µM;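 active = inhibition above the mean plus 3 SD, with well images judged a real hit on visual review, cut at about 60% in these data, passing the limit was not always enough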
NPY1 pot ag: NPY-Y1 receptor potentiators or agonists, primary screen, cell-based. activation, % at 3.6 µM. NPY-Y1 expressing cells, potentiator/agonist activation. AID 1304, 2008. 220,000 compounds, 0.37% hits. Neuropeptide Y receptor type 1 (Homo sapiens), P25929; in the data active = activation above about 33%, passing the limit was not always enough;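 also: cells stimulated with NPY at EC10 then isoproterenol at EC100; 0% = low agonist plus stimulus and 100% = saturating agonist plus stimulus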
NPY-Y1 ant conf: NPY-Y1 receptor antagonists, retest of hits, confirmation, HEK293-CNG cells, membrane potential fluorescence, triplicate | shares compounds with NPY-Y1 antag | cAMP; NPY challenge against isoproterenol-raised cAMP | inhibition, % at 3.6 µM | 1,200 compounds, 21% hits; in the data active = inhibition above about 20%;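 also: 0% = vehicle with agonist plus stimulus and 100% = stimulus alone without agonist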
NPY2 antag ctr: NPY-Y2 receptor antagonists, selectivity check, confirmation, counter-screen for NPY-Y1 antagonist project, HEK293-CNG cells, membrane potential fluorescence, triplicate; shares compounds with NPY-Y1 antag; antagonism; cells given NPY, then isoproterenol; inhibition, % at 3.6 µM; 1,200 compounds, 28% hits; AID 1255, 2008;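 also: 0% = DMSO with agonist challenge and 100% = reference antagonist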
Active calls of the source: *. Rule as the data show it, unless noted: active = inhibition above about 17%; inactive = the rest.

Screening O=C(c1ccco1)N1CCN(C(c2ccc(Cl)cc2)c2nnnn2Cc2ccccc2)CC1 (configuration not stated) returned NPY2 pot ag 4, NPY-Y2 antag 0, NPY-Y1 antag 21*, INS promoter inh -7, NPY1 pot ag -22, NPY-Y1 ant conf 0 and NPY2 antag ctr 1.
CCCCCCOC(=O)C(C#N)c1nc2ccccc2nc1N1CCN(CC)CC1 (configuration not stated) was read as Ins promoter up -0.41, NPY2 pot ag 19, NPY-Y2 antag 7, NPY-Y1 antag 5, INS promoter inh -3 and NPY1 pot ag 4.
Screening Cc1ccc(NC(=S)NNC(=S)Nc2ccc(C)cc2C)cc1 returned Ins promoter up -0.82, NPY2 pot ag -41, NPY-Y1 antag 22*, NPY1 pot ag -3, NPY-Y1 ant conf 10 and NPY2 antag ctr 17*.
Cc1cc(C)cc(OCC(=O)OCC(=O)Nc2c(C)n(C)n(-c3ccccc3)c2=O)c1 was read as Ins promoter up -2.2, NPY2 pot ag -2, NPY-Y1 antag -3, INS promoter inh -60 and NPY1 pot ag 1.
Fc1ccccc1CSc1nnc(-c2ccccc2)o1 was read as Ins promoter up 0.35, NPY2 pot ag 4, NPY-Y2 antag 6, NPY-Y1 antag 29*, INS promoter inh -35, NPY1 pot ag -13, NPY-Y1 ant conf 4 and NPY2 antag ctr 8.
For Cc1ccc(S(=O)(=O)N/N=C/c2ccc(OCC(=O)N3CCOCC3)cc2)cc1 the results were Ins promoter up -0.38, NPY2 pot ag 4, NPY-Y1 antag 0 and NPY1 pot ag -1.
For O=c1cc(CN2CCC3(CC2)OCCO3)c2c(ccc3ccccc32)o1 the results were Ins promoter up -0.06, NPY2 pot ag -13, NPY-Y2 antag 7, NPY-Y1 antag 4 and NPY1 pot ag -10.
Cc1nn(C)cc1C(C)NC(=O)c1cc(COc2c(F)cccc2F)on1 (configuration not stated) was read as Ins promoter up -0.3, NPY2 pot ag -29, NPY-Y1 antag -3 and NPY1 pot ag -6.
COC(=O)CNC(c1ccccc1)c1cc(Br)ccc1NS(=O)(=O)c1ccc(C)cc1 (configuration not stated) was read as Ins promoter up -0.65, NPY2 pot ag 17, NPY-Y2 antag 4, NPY-Y1 antag 11, INS promoter inh -75 and NPY1 pot ag 7.
Screening COn1c(=O)c(-c2cccs2)[n+]([O-])c2ccccc21 returned Ins promoter up 0.72, NPY2 pot ag -16, NPY-Y2 antag 10, NPY-Y1 antag 25*, INS promoter inh -87, NPY1 pot ag -16, NPY-Y1 ant conf 10 and NPY2 antag ctr 8.
Cc1ccc(-n2cc(CNCCCn3ccnc3C)c(-c3ccc(F)cc3)n2)cc1 was read as Ins promoter up -0.87, NPY2 pot ag -33, NPY-Y1 antag 28*, NPY1 pot ag -20, NPY-Y1 ant conf 25* and NPY2 antag ctr 35*.
Screening CCCCc1nc(N2CCOCC2)c(C#N)c2c1COC(C)(C)C2 returned Ins promoter up -0.14, NPY2 pot ag 6, NPY-Y2 antag 1, NPY-Y1 antag -5, INS promoter inh 44 and NPY1 pot ag -7.
CCOC(=O)c1c(C)noc1CP(=O)(c1ccccc1)c1ccccc1 was read as NPY2 pot ag -13, NPY-Y2 antag 17, NPY-Y1 antag 31*, INS promoter inh -34, NPY1 pot ag -22, NPY-Y1 ant conf 16 and NPY2 antag ctr 9.
For Cc1ccc(S(=O)(=O)NC2CCCc3ccccc32)cc1C (configuration not stated) the results were Ins promoter up -0.48, NPY2 pot ag 4, NPY-Y2 antag 5, NPY-Y1 antag -1, INS promoter inh -50 and NPY1 pot ag 11.
O=C1Nc2ccccc2C(O)(C(=O)NCc2ccc3c(c2)OCO3)N1c1ccc(Cl)c(Cl)c1 (configuration not stated) was read as Ins promoter up 0.05, NPY2 pot ag -29, NPY-Y2 antag 1, NPY-Y1 antag -2, INS promoter inh 18 and NPY1 pot ag 8.
CCOC(=O)c1c(NC(=O)C(=O)N/N=C/c2ccccc2O)sc2c1CCCCC2 was read as Ins promoter up -0.62, NPY2 pot ag 3, NPY-Y2 antag -3, NPY-Y1 antag 14, INS promoter inh -39 and NPY1 pot ag -3.
For CCc1nnc(NC(=O)CSc2nnc(Cc3cc(=O)[nH]c(=O)[nH]3)n2-c2cccc(OC)c2)s1 the results were Ins promoter up 0.3, NPY2 pot ag 4, NPY-Y1 antag 1, INS promoter inh -78 and NPY1 pot ag -4.
Screening Clc1cccc(Cl)c1CSc1nnc(/C=C/c2ccccc2)o1 returned Ins promoter up -0.36, NPY2 pot ag -39, NPY-Y2 antag 16, NPY-Y1 antag 23*, INS promoter inh 41, NPY1 pot ag -40, NPY-Y1 ant conf 16 and NPY2 antag ctr 16.
Cc1ccc(C(=O)Nc2cc([N+](=O)[O-])ccc2C)cc1 was read as Ins promoter up -0.85, NPY2 pot ag 0, NPY-Y1 antag 4, INS promoter inh -7 and NPY1 pot ag 1.
CCOc1c2ccc(C(=O)N[C@H](C)C3CCCCC3)cc2nn1CC was read as Ins promoter up -0.17, NPY2 pot ag -12, NPY-Y2 antag 0, NPY-Y1 antag 3 and NPY1 pot ag 11.
CC(O)C(NC=C1C(=O)OC(C)(C)OC1=O)C(=O)O (configuration not stated) was read as Ins promoter up 2.1, NPY2 pot ag -3, NPY-Y1 antag 2 and NPY1 pot ag -20.
`Clc1ccc(CN2CCCCCCC2)cc1Cl` gave Ins promoter up -0.29, NPY2 pot ag -29, NPY-Y2 antag 7, NPY-Y1 antag 22*, INS promoter inh -32, NPY1 pot ag -15, NPY-Y1 ant conf 4 and NPY2 antag ctr 5.
`O=C(COc1ccccc1Cl)c1ccc2c(c1)CCCC2` gave Ins promoter up 0.1, NPY2 pot ag -20, NPY-Y2 antag 5, NPY-Y1 antag 21*, INS promoter inh -62, NPY1 pot ag -52, NPY-Y1 ant conf 11 and NPY2 antag ctr 9.
`COc1ccc(OC)c(CCNC(=O)CS(=O)(=O)Cc2nc(-c3ccccc3C)oc2C)c1` gave Ins promoter up 0.21, NPY2 pot ag -47, NPY-Y2 antag 16, NPY-Y1 antag 21*, INS promoter inh -131, NPY1 pot ag -41, NPY-Y1 ant conf 7 and NPY2 antag ctr 7.
`Cc1cccn2c(CN[C@@H]3CCCC[C@H]3c3ccccc3)c(C(=O)N3CCOCC3)nc12` gave Ins promoter up 0.26, NPY2 pot ag -6, NPY-Y1 antag 26*, NPY1 pot ag 8, NPY-Y1 ant conf 10 and NPY2 antag ctr 5.

Screens deposited in PubChem BioAssay by several laboratories.
